What was measured:
[1] = target: Muscarinic acetylcholine receptor M4 (Homo sapiens) (UniProt P08173); test: Inhibition of binding of [3H]quinuclidinyl benzilate to Muscarinic acetylcholine receptor M4 in membranes of transfected CHO cells
[2] = target: T1, Muscarinic acetylcholine receptor M2 (Homo sapiens, UniProt P08172); test: Inhibitory activity against [3H]quinuclidinyl Benzilate binding to Muscarinic acetylcholine receptor M2 in the presence of GTP
T1 sequence (P08172 whole entry): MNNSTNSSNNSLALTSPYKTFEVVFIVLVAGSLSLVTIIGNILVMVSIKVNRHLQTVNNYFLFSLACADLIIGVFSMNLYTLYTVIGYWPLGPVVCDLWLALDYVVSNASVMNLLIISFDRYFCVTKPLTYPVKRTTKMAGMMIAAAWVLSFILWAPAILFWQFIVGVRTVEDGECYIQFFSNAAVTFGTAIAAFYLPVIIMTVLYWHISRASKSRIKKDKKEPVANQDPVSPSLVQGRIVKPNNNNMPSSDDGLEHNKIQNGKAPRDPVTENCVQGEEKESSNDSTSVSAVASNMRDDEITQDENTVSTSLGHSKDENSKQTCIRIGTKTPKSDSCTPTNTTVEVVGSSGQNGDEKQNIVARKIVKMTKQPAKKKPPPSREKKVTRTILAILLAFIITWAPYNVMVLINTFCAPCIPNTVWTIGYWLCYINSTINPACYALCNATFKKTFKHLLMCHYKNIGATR
Outline: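 Membranes from CHO cells expressing human M2 receptor. Competition against 0.1 nM [3H]quinuclidinyl benzilate in 25 mM sodium phosphate pH 7.4, 5 mM MgCl2, without or with 10 μM GTP; 30 min at 37 °C, triplicate. Nonspecific binding with 1 μM atropine. Filtration, scintillation counting.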

[3] = target: Muscarinic acetylcholine receptor M4 (Homo sapiens) (UniProt P08173); test: Inhibitory activity against [3H]-cyclic AMP accumulation in CHO transfected cells mediated by Muscarinic acetylcholine receptor M4
[4] = target: Muscarinic acetylcholine receptor M2 (Homo sapiens) (UniProt P08172); test: Inhibition of binding of [3H]quinuclidinyl benzilate to Muscarinic acetylcholine receptor M2 in membranes of transfected CHO cells
[5] = target: T2, Muscarinic acetylcholine receptor M1 (Rattus norvegicus, UniProt P08482); test: Affinity versus [3H]oxotremorine M (agonist) binding to Muscarinic acetylcholine receptor M1 in Rat Cerebral Cortical Membranes, (Kd=[…])
T2 sequence (P08482 whole entry): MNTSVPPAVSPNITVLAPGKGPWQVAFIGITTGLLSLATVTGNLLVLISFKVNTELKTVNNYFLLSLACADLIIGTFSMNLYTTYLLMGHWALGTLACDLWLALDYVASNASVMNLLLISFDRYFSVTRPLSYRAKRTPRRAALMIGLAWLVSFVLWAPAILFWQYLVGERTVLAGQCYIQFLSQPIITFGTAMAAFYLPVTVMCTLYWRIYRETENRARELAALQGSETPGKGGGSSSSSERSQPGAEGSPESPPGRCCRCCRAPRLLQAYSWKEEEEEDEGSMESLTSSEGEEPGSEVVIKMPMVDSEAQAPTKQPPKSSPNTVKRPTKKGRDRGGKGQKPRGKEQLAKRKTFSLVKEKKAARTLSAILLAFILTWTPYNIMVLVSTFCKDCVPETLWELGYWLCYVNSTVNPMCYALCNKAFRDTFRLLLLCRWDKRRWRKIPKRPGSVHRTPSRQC

[6] = target: T2, Muscarinic acetylcholine receptor M1
[7] = target: Muscarinic acetylcholine receptor M2 (Homo sapiens) (UniProt P08172); test: Inhibition of binding of 0.1 nM [3H]quinuclidinyl benzilate to Muscarinic acetylcholine receptor M2 in membranes of transfected CHO cells in the presence of 10 uM GTP
[8] = target: Muscarinic acetylcholine receptor M3 (Homo sapiens, UniProt P20309); test: Inhibitory activity against stimulation of [3H]inositol monophosphate accumulation in [3H]inositol-labelled CHO transfected cells mediated by Muscarinic acetylcholine receptor M3
Muscarinic acetylcholine receptor M3, sequence (P20309 whole entry, looked up): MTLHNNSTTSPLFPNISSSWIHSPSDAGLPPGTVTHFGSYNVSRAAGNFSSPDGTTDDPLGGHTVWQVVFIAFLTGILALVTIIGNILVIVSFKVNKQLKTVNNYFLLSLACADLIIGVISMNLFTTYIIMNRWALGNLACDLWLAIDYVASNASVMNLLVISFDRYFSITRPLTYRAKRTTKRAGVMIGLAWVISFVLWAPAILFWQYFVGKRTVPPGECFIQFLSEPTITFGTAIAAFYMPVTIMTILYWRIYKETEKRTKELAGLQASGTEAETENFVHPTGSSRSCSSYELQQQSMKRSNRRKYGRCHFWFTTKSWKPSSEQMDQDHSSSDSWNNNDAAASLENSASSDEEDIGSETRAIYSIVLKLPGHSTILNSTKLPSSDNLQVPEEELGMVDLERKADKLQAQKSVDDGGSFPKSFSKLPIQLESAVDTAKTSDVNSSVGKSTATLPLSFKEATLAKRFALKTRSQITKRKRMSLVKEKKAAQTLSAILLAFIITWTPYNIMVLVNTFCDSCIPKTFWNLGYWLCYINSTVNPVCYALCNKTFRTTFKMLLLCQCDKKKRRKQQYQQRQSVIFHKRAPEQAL

[9] = target: T3, Muscarinic acetylcholine receptor M4 (Homo sapiens, UniProt P08173); test: Inhibition of binding of [3H]quinuclidinyl benzilate to muscarinic receptors in membranes of CHO cells transfected with Muscarinic acetylcholine receptor M4; assay type: cell membranes
T3 sequence (P08173 whole entry): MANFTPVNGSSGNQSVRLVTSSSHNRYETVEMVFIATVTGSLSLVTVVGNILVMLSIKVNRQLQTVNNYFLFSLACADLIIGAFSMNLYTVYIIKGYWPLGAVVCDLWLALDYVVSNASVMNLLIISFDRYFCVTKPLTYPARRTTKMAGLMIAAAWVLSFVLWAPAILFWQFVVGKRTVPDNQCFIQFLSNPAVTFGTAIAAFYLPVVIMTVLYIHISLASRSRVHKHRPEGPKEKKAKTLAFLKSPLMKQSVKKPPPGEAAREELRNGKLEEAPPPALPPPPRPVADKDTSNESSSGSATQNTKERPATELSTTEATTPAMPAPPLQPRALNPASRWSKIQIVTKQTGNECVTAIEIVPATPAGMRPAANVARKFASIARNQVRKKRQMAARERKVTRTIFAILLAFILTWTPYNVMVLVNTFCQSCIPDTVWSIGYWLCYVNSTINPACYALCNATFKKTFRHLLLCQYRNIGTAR

[10] = target: T2, Muscarinic acetylcholine receptor M1; test: Inhibition of binding of [3H]quinuclidinyl benzilate to Muscarinic acetylcholine receptor M1 in rat cerebral cortical membranes; assay type: cell membranes, Membrane
Outline: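 Rat cerebral cortex membranes were homogenised in 50 mM Tris-HCl pH 7.4 and diluted in HEPES binding buffer. They were incubated with 0.2 nM [3H]quinuclidinyl benzilate in 20 mM HEPES pH 7.4 with 10 mM MgCl2 and 100 mM NaCl for 30 min at 37 °C, in triplicate. Nonspecific binding used 1 µM atropine. Filtration was followed by scintillation counting.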

CC(=O)OC1CC2CCCC1N2 (stereo not given)
Ki [1]: 33 nM | IC50 [2]: 120 nM | IC50 [3]: 11 nM (agonist) | Ki [4]: 2.6 nM | Ki [5]: 5.6 nM | Ki [6]: 22000 nM | IC50 [7]: 120 nM | EC50 [8]: 3.6 nM | Ki [9]: 33 nM | Ki [10]: 21000 nM

From ChEMBL document CHEMBL1131242, “6beta-Acetoxynortropane: a potent muscarinic agonist with apparent selectivity toward M2-receptors” (J Med Chem, 1998)
